ChEMBL document CHEMBL1938298, “Synthesis and characterization of [¹²⁵I]2-iodo N-[(S)-{(S)-1-methylpiperidin-2-yl}(phenyl)methyl]3-trifluoromethyl-benzamide as novel imaging probe for glycine transporter 1” (Bioorg Med Chem, 2011)
Activity calls are given as the source filed them. The calls are words filed in the database; no cut-off is given here.

What was measured:
[1] = biological target: T1, Sodium- and chloride-dependent glycine transporter 1 (Homo sapiens) (UniProt P48067); test: Ratio of compound IC50 to ALX5407 IC50 for human GlyT1
T1 sequence (whole entry): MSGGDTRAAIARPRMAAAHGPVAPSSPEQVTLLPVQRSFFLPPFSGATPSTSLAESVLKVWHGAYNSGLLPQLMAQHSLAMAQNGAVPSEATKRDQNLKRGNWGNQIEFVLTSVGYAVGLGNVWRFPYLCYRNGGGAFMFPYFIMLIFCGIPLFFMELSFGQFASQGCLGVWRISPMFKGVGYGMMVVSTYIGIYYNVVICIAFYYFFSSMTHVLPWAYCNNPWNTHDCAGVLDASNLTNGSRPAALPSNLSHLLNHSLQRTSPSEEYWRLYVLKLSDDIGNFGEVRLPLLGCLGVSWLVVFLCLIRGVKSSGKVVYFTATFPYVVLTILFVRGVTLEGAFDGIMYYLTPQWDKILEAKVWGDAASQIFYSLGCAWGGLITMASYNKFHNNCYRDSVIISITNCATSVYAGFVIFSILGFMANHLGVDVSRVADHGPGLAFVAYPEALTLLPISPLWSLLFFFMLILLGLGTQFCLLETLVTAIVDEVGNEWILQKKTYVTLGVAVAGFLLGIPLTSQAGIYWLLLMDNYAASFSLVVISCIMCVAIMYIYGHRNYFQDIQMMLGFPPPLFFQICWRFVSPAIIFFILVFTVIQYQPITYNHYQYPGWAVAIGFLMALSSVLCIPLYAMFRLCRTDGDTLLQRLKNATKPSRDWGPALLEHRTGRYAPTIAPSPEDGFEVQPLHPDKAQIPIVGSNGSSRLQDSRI

[2] = biological target: T2, Sodium- and chloride-dependent glycine transporter 1 (Rattus norvegicus) (UniProt P28572); test: Binding affinity to GlyT1 in rat brain cerebellum at 0.03 to 0.04 nM preincubated for 20 mins in binding buffer before compound addition measured after 30 mins by autoradiography in presence of 0.01 mM GlyT1 inhibitor ALX5407 relative to control; assay type: tissue-based; conditions: tested as the 125I-labelled form
T2 sequence (whole entry): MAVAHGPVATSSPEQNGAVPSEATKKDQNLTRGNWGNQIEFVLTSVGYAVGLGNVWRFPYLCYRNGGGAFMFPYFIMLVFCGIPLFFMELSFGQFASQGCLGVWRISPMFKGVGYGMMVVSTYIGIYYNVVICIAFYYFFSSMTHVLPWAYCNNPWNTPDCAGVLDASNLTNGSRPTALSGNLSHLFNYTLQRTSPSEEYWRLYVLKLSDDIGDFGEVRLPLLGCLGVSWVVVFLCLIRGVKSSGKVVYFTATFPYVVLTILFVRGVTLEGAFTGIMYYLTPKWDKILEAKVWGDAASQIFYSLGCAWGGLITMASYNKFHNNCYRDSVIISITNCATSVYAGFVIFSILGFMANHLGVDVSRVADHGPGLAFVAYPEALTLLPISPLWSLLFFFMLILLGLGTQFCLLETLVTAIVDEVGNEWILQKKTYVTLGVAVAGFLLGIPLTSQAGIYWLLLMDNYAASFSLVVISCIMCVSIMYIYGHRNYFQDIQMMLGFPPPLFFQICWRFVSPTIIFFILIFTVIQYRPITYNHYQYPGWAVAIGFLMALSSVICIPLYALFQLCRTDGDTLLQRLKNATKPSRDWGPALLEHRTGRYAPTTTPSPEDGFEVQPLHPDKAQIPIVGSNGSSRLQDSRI
Procedure, shortened: (§1)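 Rat brain sagittal sections (20 µm) preincubated 20 min at 25 °C in Tris-HCl buffer pH 7.5 (NaCl, KCl, MgCl2, CaCl2), then 30 min at 25 °C with [125I] tracer (100 kBq, 0.03–0.04 nM) plus competitor (10 µM; glycine 1 or 10 mM). Cold washes, imaging plate 3 days, ROI PSL minus background per mm². % control from ≥triplicate slices, three rats.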

Mus musculus [3] = test: In vivo binding affinity to GlyT1 in ddY mouse brain cortex at 33.3 kBq, iv after 30 mins in presence of SSR504734 2 mg/kg, iv administered 15 mins prior to compound administration relative to control; assay type: functional, organism-based; parameters: dose 2 mg/kg; conditions: tested as the 125I-labelled form
Procedure, shortened: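 Blocking study in male ddY mice (6 weeks, 30–35 g). The blocker (2 mg/kg in 30% DMSO/saline) was injected i.v. 15 min before about 33.3 kBq [125I]tracer i.v.; mice were killed at 30 or 60 min. Brains were divided into cortex, corpus callosum, hippocampus, thalamus, midbrain, medulla and cerebellum, weighed and gamma-counted as % dose/g. Values are mean ± SD, n = 5–6, compared to control by Kruskal–Wallis with Dunn's post-test.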

Mus musculus [4] = test: In vivo binding affinity to GlyT1 in ddY mouse brain striatum at 33.3 kBq, iv after 30 mins in presence of SSR504734 2 mg/kg, iv administered 15 mins prior to compound administration relative to control; assay type: functional, organism-based; parameters: dose 2 mg/kg; conditions: tested as the 125I-labelled form
Mus musculus [5] = test: In vivo binding affinity to GlyT1 in ddY mouse brain hippocampus at 33.3 kBq, iv after 60 mins in presence of N-Me-SSR504734 2 mg/kg, iv administered 15 mins prior to compound administration relative to control; assay type: functional, organism-based; parameters: dose 2 mg/kg; conditions: tested as the 125I-labelled form
Procedure, shortened: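 Male ddY mice (6 W, 30–35 g) were given blocker 2 mg/kg iv in 30% DMSO/saline 15 min before [125I] tracer (ca. 33.3 kBq, 0.1 mL, tail vein). Killed 60 min after tracer injection. Brain dissected into regions including hippocampus, weighed and gamma counted, giving % dose/g and region-to-blood ratio versus control. Mean ± SD, n = 5–6; Kruskal–Wallis with Dunn's post-test.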

[6] = biological target: T2, Sodium- and chloride-dependent glycine transporter 1 (Rattus norvegicus); test: Binding affinity to GlyT1 in rat brain cerebellum at 0.03 to 0.04 nM preincubated for 20 mins in binding buffer before compound addition measured after 30 mins by autoradiography in presence of 0.01 mM GlyT2 inhibitor ORG25543 relative to control; assay type: tissue-based; conditions: tested as the 125I-labelled form; procedure, shortened: as §1
Liver [7] = test: Drug uptake in ddY mouse liver at 11.1 kBq, iv after 0.5 min by gamma counting; assay type: ADME, organism-based; conditions: in vivo
Procedure, shortened: (§2)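 Male ddY mice (6 weeks, 30–35 g) were given about 11.1 kBq of [125I]tracer in 0.1 mL i.v. via the tail vein. At each time point the animals were killed and organs dissected, weighed and gamma-counted. Uptake is expressed as % injected dose per gram of tissue, mean ± SD, n = 5–6.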

Liver [8] = test: Drug uptake in ddY mouse liver at 11.1 kBq, iv after 180 min by gamma counting; assay type: ADME, organism-based; conditions: in vivo, 3 h; procedure, shortened: as §2
Nucleic Acid = test: Ratio of drug level in brain to blood in ddY mouse at 11.1 kBq, iv after 15 min by gamma counting; assay type: ADME, organism-based
Stomach = test: Drug uptake in ddY mouse stomach at 11.1 kBq, iv after 0.5 min by gamma counting; assay type: ADME, organism-based; conditions: in vivo; procedure, shortened: as §2
Blood = test: Drug uptake in ddY mouse blood at 11.1 kBq, iv after 180 min by gamma counting; assay type: ADME, organism-based; conditions: in vivo, 3 h
Procedure, shortened: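 Male ddY mice (6 weeks, 30–35 g) received about 11.1 kBq [125I]tracer in 0.1 mL i.v. via tail vein. Killed at set times, organs dissected and weighed, radioactivity gamma counted. Reported as % injected dose/g tissue, mean ± SD, n = 5–6.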

SMILES | Ratio IC50 [1] | Activity [2] [%] | Activity (Mus musculus [3]) | Activity (Mus musculus [4]) | Activity (Mus musculus [5]) | Activity [6] [%] | Drug uptake (Liver [7]) [% ID/g] | Drug uptake (Liver [8]) [% ID/g] | Ratio (Nucleic Acid) | Drug uptake (Stomach) [% ID/g] | Drug uptake (Blood) [% ID/g]
CN1CCCC[C@H]1[C@@H](NC(=O)c1cccc(C(F)(F)F)c1I)c1ccccc1 | 6 | 43.1 | inactive | inactive | Active | 124 | – | – | – | – | –
CN1CCCC[C@H]1[C@@H](NC(=O)c1cccc(C(F)(F)F)c1[125I])c1ccccc1 | – | – | – | – | – | – | 1.82 | 15.05 | 2.42 | 0.83 | 0.85
